Data reported in ChEMBL document CHEMBL1148107, “Phomadecalins A-D and phomapentenone A: new bioactive metabolites from Phoma sp. NRRL 25697, a fungal colonist of Hypoxylon stromata” (2002).
The source made the active and inactive calls. No cut-off for these calls is given here.

What was measured:
Bacillus subtilis = assay: Antimicrobial activity against Bacillus subtilis ATCC 6051 at 200 ug/disk; type: functional; conditions: read-out: IZ
Procedure, shortened: (§1)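 Standard disk diffusion assay with 200 µg of compound applied per disk. Activity was read as the diameter (mm) of the zone of growth inhibition around the disk.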

Staphylococcus aureus = assay: Antimicrobial activity against Staphylococcus aureus ATCC 29213 at 200 ug/disk; type: functional; conditions: read-out: IZ; procedure, shortened: as §1
Candida albicans = assay: Antimicrobial activity against Candida albicans ATCC 90029 at 200 ug/disk; type: functional, organism-based; procedure, shortened: as §1

Structure (SMILES)	zone of inhibition at 200 µg/disc (Bacillus subtilis) [mm]	zone of inhibition at 200 µg/disc (Staphylococcus aureus) [mm]	Activity (Candida albicans)
C=C(COC(C)=O)[C@@]12O[C@@H]1[C@@]1(C)C(=C[C@H]2O)C=C[C@@H](O)[C@@H]1C [PHOMADECALIN B]	10	8	inactive
C=C(CO)[C@@]12O[C@@H]1[C@@]1(C)C(=C[C@H]2O)C=CC[C@@H]1C [PHOMADECALIN A]	18	10	inactive
C=C(CO)[C@@]12O[C@@H]1[C@@]1(C)C(=C[C@H]2O)C=C[C@@H](O)[C@@H]1C [PHOMADECALIN D]	9	8	inactive
C=C(CO)[C@@]12O[C@@H]1[C@@]1(C)C(=C[C@H]2O)C=CC(=O)[C@@H]1C [PHOMADECALIN C]	12	–	–
